ChEMBL document CHEMBL1133101, “7-Methyl-6,7,8,9,14,15-hexahydro-5H-benz[d]indolo[2,3-g]azecine: a new heterocyclic system and a new lead compound for dopamine receptor antagonists” (J Med Chem, 2000)

Columns and labels:
[1] = target: Angiotensin II receptor (Homo sapiens) (UniProt P30556+P50052); assay: Percent decrease of Angiotensin II receptor binding; assay type: protein assay; design: concentration or dose not given beside the values
In short: (§1)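 Preliminary screen of receptors isolated from rat or pig tissues, run with minor changes to standard procedures. Each compound was tested at a single fixed concentration for each receptor. The read-out was the percent decrease in binding of the named radioligand.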

[2] = target: Sodium-dependent serotonin transporter (Homo sapiens) (UniProt P31645); assay: % Decrease of 5-HT carrier-receptor -bound radioactivity using paroxetine as a radioligand.; design: concentration or dose not given beside the values; in short: as §1
Sequence of Sodium-dependent serotonin transporter (Homo sapiens) (P31645 whole entry, looked up): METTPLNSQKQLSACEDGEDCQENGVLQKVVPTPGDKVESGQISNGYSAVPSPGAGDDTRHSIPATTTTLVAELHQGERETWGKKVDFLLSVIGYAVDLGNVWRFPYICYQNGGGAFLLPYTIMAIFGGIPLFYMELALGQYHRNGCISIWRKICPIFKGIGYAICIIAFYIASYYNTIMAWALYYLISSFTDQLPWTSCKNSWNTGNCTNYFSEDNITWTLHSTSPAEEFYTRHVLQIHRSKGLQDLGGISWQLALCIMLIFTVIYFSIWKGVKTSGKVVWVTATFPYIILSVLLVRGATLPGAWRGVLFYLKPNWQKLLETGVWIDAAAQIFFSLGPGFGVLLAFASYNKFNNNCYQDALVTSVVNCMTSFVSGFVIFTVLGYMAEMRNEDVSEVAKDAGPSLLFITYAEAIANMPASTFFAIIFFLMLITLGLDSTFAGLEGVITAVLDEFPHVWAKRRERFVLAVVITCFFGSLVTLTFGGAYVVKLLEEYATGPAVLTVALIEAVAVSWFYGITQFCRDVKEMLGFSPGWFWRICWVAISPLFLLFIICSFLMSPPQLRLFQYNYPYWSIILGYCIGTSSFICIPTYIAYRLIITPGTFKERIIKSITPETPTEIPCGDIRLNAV

[3] = target: Glutamate receptor ionotropic AMPA (Homo sapiens) (UniProt P48058+P42263+P42262+P42261); assay: Percent decrease of Quisqualate receptor binding using AMPA; assay type: protein-complex assay; design: scale not given: the % may be the effect or the level left; in short: as §1
[4] = target: T1, 5-hydroxytryptamine receptor 1A (Homo sapiens) (UniProt P08908); assay: Percent decrease in 5-hydroxytryptamine 1A receptor binding using 8-OH-DPAT; design: concentration or dose not given beside the values; in short: as §1
T1 sequence (whole entry): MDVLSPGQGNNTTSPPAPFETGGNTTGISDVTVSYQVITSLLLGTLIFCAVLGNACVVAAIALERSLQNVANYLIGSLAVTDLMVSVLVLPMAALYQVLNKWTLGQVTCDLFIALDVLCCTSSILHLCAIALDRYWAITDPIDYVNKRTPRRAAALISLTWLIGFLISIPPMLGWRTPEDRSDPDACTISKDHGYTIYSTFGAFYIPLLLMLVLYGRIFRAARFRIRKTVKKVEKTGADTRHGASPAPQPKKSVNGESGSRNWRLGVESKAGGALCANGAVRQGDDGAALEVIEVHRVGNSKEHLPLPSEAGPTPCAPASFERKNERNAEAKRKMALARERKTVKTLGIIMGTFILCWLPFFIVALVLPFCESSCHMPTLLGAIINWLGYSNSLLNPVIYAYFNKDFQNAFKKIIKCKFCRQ

[5] = target: Neuronal acetylcholine receptor (Rattus norvegicus) (UniProt P04757+P09483+P12389+P12390+P12392+P43144+Q9JLB5+P12391+P43143+P20420+Q05941); assay: % Decrease of Nicotinic acetylcholine receptor-bound radioactivity using cytisine as a radioligand.; assay type: protein-complex assay; design: scale not given: the % may be the effect or the level left; in short: as §1
[6] = Percent decrease in Bradykinin receptor binding; design: concentration or dose not given beside the values; in short: as §1
[7] = target: T2, Adrenergic receptor alpha-1 (Homo sapiens, UniProt P35348+P25100+P35368); assay: Binding affinity against Alpha-1 adrenergic receptor; assay type: protein assay
T2 sequence (P35348 whole entry): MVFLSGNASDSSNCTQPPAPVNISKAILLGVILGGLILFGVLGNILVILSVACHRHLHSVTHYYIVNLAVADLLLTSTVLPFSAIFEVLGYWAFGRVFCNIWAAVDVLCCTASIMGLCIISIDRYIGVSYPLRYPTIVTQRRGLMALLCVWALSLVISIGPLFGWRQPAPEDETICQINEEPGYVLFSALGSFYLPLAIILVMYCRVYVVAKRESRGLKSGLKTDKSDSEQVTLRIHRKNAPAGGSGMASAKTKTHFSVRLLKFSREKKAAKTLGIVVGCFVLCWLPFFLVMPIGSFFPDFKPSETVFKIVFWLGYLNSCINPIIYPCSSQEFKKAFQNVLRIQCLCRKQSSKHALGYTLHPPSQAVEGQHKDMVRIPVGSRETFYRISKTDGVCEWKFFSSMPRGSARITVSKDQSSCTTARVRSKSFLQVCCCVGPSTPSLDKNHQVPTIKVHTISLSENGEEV
T2 sequence (P25100 whole entry): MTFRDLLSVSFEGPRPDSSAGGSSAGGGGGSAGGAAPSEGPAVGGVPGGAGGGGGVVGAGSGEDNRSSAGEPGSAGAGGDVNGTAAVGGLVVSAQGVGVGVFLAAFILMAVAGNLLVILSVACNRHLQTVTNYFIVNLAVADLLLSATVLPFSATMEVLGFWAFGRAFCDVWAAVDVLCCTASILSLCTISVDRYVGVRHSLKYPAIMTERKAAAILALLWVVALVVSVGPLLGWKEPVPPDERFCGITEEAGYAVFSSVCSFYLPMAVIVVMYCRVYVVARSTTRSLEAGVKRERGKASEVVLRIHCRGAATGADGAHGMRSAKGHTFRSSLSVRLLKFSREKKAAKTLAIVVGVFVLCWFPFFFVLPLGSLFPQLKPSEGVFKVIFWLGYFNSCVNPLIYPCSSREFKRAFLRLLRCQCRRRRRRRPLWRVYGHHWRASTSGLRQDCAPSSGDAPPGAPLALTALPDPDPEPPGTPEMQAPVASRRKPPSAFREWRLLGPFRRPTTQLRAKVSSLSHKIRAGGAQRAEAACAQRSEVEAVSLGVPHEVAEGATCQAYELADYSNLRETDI
T2 sequence (P35368 whole entry): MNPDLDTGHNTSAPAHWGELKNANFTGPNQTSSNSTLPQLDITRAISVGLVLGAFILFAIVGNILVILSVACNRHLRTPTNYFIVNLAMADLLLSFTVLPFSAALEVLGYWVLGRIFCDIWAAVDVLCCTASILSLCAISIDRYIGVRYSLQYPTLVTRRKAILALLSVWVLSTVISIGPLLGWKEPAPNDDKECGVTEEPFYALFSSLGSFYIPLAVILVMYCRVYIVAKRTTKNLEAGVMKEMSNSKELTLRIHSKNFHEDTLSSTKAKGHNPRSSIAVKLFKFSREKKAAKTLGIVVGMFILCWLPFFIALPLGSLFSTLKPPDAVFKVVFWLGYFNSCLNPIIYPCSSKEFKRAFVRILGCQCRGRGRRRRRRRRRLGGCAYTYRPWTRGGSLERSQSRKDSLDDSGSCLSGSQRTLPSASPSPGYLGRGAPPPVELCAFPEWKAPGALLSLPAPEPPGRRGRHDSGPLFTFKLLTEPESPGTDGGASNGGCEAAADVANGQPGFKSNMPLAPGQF

[8] = target: Serotonin 2 (5-HT2) receptor (Rattus norvegicus) (UniProt P30994+P08909+P14842); assay: Percent decrease in 5-hydroxytryptamine 2 receptor binding using ketanserin; assay type: protein assay; design: scale not given: the % may be the effect or the level left; in short: as §1
Sequence of Serotonin 2 (5-HT2) receptor (Rattus norvegicus) (P08909 whole entry, looked up): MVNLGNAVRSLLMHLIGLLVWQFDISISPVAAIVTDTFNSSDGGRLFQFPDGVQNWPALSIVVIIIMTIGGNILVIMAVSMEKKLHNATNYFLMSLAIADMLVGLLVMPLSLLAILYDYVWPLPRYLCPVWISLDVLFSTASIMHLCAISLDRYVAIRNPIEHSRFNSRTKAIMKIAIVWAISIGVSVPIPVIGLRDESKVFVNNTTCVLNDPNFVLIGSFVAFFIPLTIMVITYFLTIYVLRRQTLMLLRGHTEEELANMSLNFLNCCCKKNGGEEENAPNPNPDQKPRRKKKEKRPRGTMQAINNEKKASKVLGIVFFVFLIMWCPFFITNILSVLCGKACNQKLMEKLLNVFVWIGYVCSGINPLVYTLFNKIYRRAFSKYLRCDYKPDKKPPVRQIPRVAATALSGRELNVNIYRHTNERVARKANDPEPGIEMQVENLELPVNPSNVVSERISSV
Sequence of Serotonin 2 (5-HT2) receptor (Rattus norvegicus) (P14842 whole entry, looked up): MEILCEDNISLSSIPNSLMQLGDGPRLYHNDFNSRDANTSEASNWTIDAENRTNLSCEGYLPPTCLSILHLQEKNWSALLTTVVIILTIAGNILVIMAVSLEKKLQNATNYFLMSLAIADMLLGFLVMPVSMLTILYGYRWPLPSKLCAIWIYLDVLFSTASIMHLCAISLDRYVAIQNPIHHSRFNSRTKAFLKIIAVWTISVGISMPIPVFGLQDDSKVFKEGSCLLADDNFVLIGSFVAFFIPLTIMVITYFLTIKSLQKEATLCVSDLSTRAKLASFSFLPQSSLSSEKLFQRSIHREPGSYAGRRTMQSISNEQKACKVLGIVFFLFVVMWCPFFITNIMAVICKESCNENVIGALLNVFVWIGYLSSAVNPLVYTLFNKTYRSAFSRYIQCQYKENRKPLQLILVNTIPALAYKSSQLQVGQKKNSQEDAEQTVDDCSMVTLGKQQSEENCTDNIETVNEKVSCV
Sequence of Serotonin 2 (5-HT2) receptor (Rattus norvegicus) (P30994 whole entry, looked up): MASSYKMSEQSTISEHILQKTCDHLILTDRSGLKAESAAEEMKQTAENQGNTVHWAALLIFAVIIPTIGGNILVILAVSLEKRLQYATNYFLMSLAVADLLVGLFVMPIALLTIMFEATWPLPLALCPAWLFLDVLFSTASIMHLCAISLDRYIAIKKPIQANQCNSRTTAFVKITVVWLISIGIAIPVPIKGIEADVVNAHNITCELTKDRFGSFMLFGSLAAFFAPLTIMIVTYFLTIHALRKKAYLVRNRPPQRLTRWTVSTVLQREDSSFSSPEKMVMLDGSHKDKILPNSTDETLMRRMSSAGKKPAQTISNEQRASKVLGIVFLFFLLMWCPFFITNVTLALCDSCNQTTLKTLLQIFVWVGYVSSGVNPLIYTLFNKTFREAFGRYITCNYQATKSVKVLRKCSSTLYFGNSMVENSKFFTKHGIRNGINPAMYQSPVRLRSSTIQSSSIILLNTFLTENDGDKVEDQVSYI

[9] = target: GABA-A receptor; anion channel (Homo sapiens) (UniProt P14867+P47870+P18507+P28472+P48169+Q99928+Q9UN88+P34903+O00591+O14764+Q8N1C3+P18505+P78334+P47869+P31644+Q16445); assay: Displacement of muscimol from GABA-A receptor; assay type: protein-complex assay; in short: as §1
[10] = target: Adrenergic receptor alpha-1 (Homo sapiens) (UniProt P35348+P25100+P35368); assay: Percent decrease in Alpha-1 adrenergic receptor binding using prazosin; assay type: protein assay; in short: as §1

## COc1cc2c(cc1OC)C1c3[nH]c4ccccc4c3CCN1CC2 (stereo not drawn)
[1]
  Activity: 6%
[2]
  Activity: -8%
[3]
  Activity: -1%
[4]
  Activity: -21%
[5]
  Activity: -4%
[6]
  Activity: 9%
[7]
  Ki: 0.017 µM
[8]
  Activity: -32%
[9]
  Activity: -26%
[10]
  Decrease: -94%

## c1ccc2c(c1)CCN1CCc3c([nH]c4ccccc34)C21 (stereo not drawn)
[1]
  Activity: 0%
[2]
  Activity: -32%
[3]
  Activity: 3%
[4]
  Activity: -12%
[5]
  Activity: 0%
[6]
  Activity: -2%
[7]
  Ki: 0.079 µM
[8]
  Activity: -41%
[9]
  Activity: -17%
[10]
  Decrease: -82%

## c1ccc2c3c([nH]c2c1)C1c2[nH]c4ccccc4c2CCN1CC3
[1]
  Activity: 0%
[2]
  Activity: -45%
[3]
  Activity: -1%
[4]
  Activity: -25%
[5]
  Activity: 1%
[6]
  Activity: 2%
[7]
  Ki: 0.076 µM
[8]
  Activity: -52%
[9]
  Activity: 5%
[10]
  Decrease: -88%

## CN1CCc2ccccc2Cc2[nH]c3ccccc3c2CC1
[1]
  Activity: 6%
[2]
  Activity: -8%
[4]
  Activity: -72%
[5]
  Activity: -3%
[6]
  Activity: -2%
[7]
  Ki: 0.011 µM
[9]
  Activity: -9%
[10]
  Decrease: -97%
